From ChEMBL document CHEMBL1177688, “Synthesis of novel pyrazolic analogues of chalcones and their 3-aryl-4-(3-aryl-4,5-dihydro-1H-pyrazol-5-yl)-1-phenyl-1H-pyrazole derivatives as potential antitumor agents” (2010)

How the values were obtained:
Type in all cases: functional
Hs-578T = assay: Antiproliferative activity against human Hs 578T cells after 48 hrs by SRB assay; details: read-out: LC50 (the source's name)
Procedure, shortened: (§1)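 NCI 60-cell-line human tumour panel, secondary five-dose screen. Compounds tested at 100, 10, 1.0, 0.1 and 0.01 µM with 48 h continuous exposure. Cell growth was estimated by sulforhodamine B protein staining. GI50 is the concentration giving a 50% reduction in net protein increase relative to untreated control cells over the incubation. TGI and LC50 were also derived.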

KM12 = assay: Antiproliferative activity against human KM12 cells after 48 hrs by SRB assay; details: KM12, 48 h, read-out: LC50 (the source's name); procedure, shortened: as §1
SK-MEL-5 = assay: Antiproliferative activity against human SK-MEL-5 cells after 48 hrs by SRB assay; details: SK-MEL-5, 48 h
Procedure, shortened: (§2)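 NCI 60-cell human tumour line panel. Continuous 48 h drug exposure at five concentrations (100, 10, 1.0, 0.1, 0.01 µM). Cell growth estimated by sulforhodamine B protein staining. GI50 = concentration giving 50% reduction in net protein increase versus control cells over the incubation. LC50 = molar concentration killing 50% of cells.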

UACC-62 = assay: Antiproliferative activity against human UACC62 cells after 48 hrs by SRB assay; details: UACC-62, 48 h; for CC50: read-out: LC50 (the source's name); procedure, shortened: as §1
SW-620 = assay: Antiproliferative activity against human SW620 cells after 48 hrs by SRB assay; details: SW-620, 48 h; procedure, shortened: as §1
PC-3 = assay: Antiproliferative activity against human PC3 cells after 48 hrs by SRB assay; details: PC-3, 48 h; procedure, shortened: as §1
OVCAR-5 = assay: Antiproliferative activity against human OVCAR5 cells after 48 hrs by SRB assay; details: OVCAR-5, 48 h; for CC50: read-out: LC50 (the source's name); procedure, shortened: as §1
TK-10 = assay: Antiproliferative activity against human TK10 cells after 48 hrs by SRB assay; details: TK-10, 48 h; for CC50: read-out: LC50 (the source's name); procedure, shortened: as §1
HCC 2998 = assay: Antiproliferative activity against human HCC2998 cells after 48 hrs by SRB assay; details: HCC 2998, 48 h; for CC50: read-out: LC50 (the source's name); procedure, shortened: as §1
[1] = Antiproliferative activity against human […] cells after 48 hrs by SRB assay; procedure, shortened: as §1
ACHN = assay: Antiproliferative activity against human ACHN cells after 48 hrs by SRB assay; procedure, shortened: as §2
OVCAR-4 = assay: Antiproliferative activity against human OVCAR4 cells after 48 hrs by SRB assay; details: OVCAR-4, 48 h, read-out: LC50 (the source's name); procedure, shortened: as §1
MDA-MB-231 = assay: Antiproliferative activity against human MDA-MB-231 cells after 48 hrs by SRB assay; details: MDA-MB-231, 48 h; procedure, shortened: as §2
DU-145 = assay: Antiproliferative activity against human DU145 cells after 48 hrs by SRB assay; details: DU-145, 48 h, read-out: LC50 (the source's name); procedure, shortened: as §1
MOLT-4 = assay: Antiproliferative activity against human MOLT4 cells after 48 hrs by SRB assay; details: MOLT-4, 48 h; procedure, shortened: as §1
K562 = assay: Antiproliferative activity against human K562 cells after 48 hrs by SRB assay; details: K562, 48 h; procedure, shortened: as §1
HOP-62 = assay: Antiproliferative activity against human HOP62 cells after 48 hrs by SRB assay; details: HOP-62, 48 h; procedure, shortened: as §1
HL-60 = assay: Antiproliferative activity against human HL-60(TB) cells after 48 hrs by SRB assay; details: HL-60, 48 h; procedure, shortened: as §1
786-0 = assay: Antiproliferative activity against human 786-0 cells after 48 hrs by SRB assay; details: 786-0, 48 h; procedure, shortened: as §1
CCRF-CEM = assay: Antiproliferative activity against human CCRF-CEM cells after 48 hrs by SRB assay; details: read-out: LC50 (the source's name); procedure, shortened: as §1
OVCAR-3 = assay: Antiproliferative activity against human OVCAR-3 cells after 48 hrs by SRB assay; details: OVCAR-3, 48 h; procedure, shortened: as §1
[2] = read-out: LC50 (the source's name)

SMILES	CC50 (KM12) [µM]	GI50 (SK-MEL-5) [µM]	GI50 (UACC-62) [µM]	CC50 (UACC-62) [µM]	GI50 (OVCAR-5) [µM]	CC50 (OVCAR-5) [µM]	CC50 (TK-10) [µM]	GI50 (HCC 2998) [µM]	CC50 (HCC 2998) [µM]	GI50 [1] [µM]	LC50 (50% lethal concentration) [1] [µM]	GI50 (ACHN) [µM]	GI50 (MDA-MB-231) [µM]	CC50 (DU-145) [µM]	also measured
COc1ccc(C2=NN(C(C)=O)C(c3cn(-c4ccccc4)nc3-c3ccc(Cl)cc3)C2)cc1 (stereo unspecified)	> 100	1.79	2.4	> 100	1.81	> 100	> 100	2.21	> 100	1.73	> 100	1.82	1.88	> 100	CC50 (Hs-578T): > 100 µM; GI50 (SW-620): 3.48 µM; CC50 (SW-620; [2]): > 100 µM; GI50 (PC-3): 2.35 µM; CC50 (PC-3; [2]): > 100 µM; CC50 (OVCAR-4): > 100 µM
O=C(/C=C/c1cn(-c2ccccc2)nc1-c1ccc([N+](=O)[O-])cc1)c1ccc(Cl)cc1	> 100	> 100	11.4	> 100	> 100	> 100	> 100	> 100	> 100	1.86	> 100	4.27	2.45	> 100	GI50 (MOLT-4): 0.87 µM; CC50 (MOLT-4; [2]): > 100 µM; CC50 (SK-MEL-5; [2]): > 100 µM; GI50 (K562): 0.09 µM; CC50 (K562; [2]): > 100 µM; GI50 (HOP-62): 26 µM; CC50 (HOP-62; [2]): > 100 µM; GI50 (HL-60): > 100 µM; CC50 (HL-60; [2]): > 100 µM; GI50 (TK-10): 3.12 µM; GI50 (786-0): 3.94 µM; CC50 (786-0; [2]): > 100 µM; CC50 (ACHN; [2]): > 100 µM; CC50 (CCRF-CEM): > 100 µM; CC50 (MDA-MB-231; [2]): > 100 µM; GI50 (OVCAR-3): 1.96 µM; CC50 (OVCAR-3; [2]): > 100 µM
